An excerpt weighted towards active compounds, which were near 4.1% of everything screened.
KCNK9 block – inhibitors of human KCNK9 two-pore domain potassium channel. 1.2% of 310,000 active. HEK293 KCNK9, FluxOR thallium flux fluorescence; stronger effect = lower value. Q9NPC2. B-score at 10 µM;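 active means ratio B-score over 3 SD below the library mean, with starting fluorescence within 5 SD of its mean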;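 further: negative B-score means less thallium flux so channel inhibition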
KCNQ1 block – human KCNQ1 channel inhibition. P51787. CHO-K1 KCNQ1, FluxOR thallium flux fluorescence; stronger effect = higher value. B-score at 10 µM. 1.3% of 310,000 active. AID 2642;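 active means compounds whose thallium flux B-score, printed positive for inhibition, exceeds three library SD while starting fluorescence stays within three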;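 further: channel opened by potassium depolarization with thallium stimulus after 20 min compound exposure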
KCNK3 inh – human KCNK3 channel inhibition, primary screen | 0.84% of 340,000 active | CHO-KCNK3 thallium flux, FluxOR fluorescence; stronger effect = lower value | B-score at 10 µM;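 active means B-score under library mean minus 4 SD, starting fluorescence ratio at most library mean plus 5 SD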;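 further: more negative B-score means stronger inhibition of thallium flux through KCNK3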
hERG rescue – shields human hERG channel from block by proarrhythmic agents. Q12809. 0.51% of 310,000 active. activation (rescue from dofetilide block), less the hit threshold, % at 10 µM. CHO-hERG, FluxOR thallium flux, dofetilide IC70 present;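 active means activation above the mean of controls blocked by dofetilide plus 5 SD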;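 further: thallium influx through hERG after potassium depolarization seen as dye fluorescence rise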
Target sequence (Q12809 whole entry, looked up): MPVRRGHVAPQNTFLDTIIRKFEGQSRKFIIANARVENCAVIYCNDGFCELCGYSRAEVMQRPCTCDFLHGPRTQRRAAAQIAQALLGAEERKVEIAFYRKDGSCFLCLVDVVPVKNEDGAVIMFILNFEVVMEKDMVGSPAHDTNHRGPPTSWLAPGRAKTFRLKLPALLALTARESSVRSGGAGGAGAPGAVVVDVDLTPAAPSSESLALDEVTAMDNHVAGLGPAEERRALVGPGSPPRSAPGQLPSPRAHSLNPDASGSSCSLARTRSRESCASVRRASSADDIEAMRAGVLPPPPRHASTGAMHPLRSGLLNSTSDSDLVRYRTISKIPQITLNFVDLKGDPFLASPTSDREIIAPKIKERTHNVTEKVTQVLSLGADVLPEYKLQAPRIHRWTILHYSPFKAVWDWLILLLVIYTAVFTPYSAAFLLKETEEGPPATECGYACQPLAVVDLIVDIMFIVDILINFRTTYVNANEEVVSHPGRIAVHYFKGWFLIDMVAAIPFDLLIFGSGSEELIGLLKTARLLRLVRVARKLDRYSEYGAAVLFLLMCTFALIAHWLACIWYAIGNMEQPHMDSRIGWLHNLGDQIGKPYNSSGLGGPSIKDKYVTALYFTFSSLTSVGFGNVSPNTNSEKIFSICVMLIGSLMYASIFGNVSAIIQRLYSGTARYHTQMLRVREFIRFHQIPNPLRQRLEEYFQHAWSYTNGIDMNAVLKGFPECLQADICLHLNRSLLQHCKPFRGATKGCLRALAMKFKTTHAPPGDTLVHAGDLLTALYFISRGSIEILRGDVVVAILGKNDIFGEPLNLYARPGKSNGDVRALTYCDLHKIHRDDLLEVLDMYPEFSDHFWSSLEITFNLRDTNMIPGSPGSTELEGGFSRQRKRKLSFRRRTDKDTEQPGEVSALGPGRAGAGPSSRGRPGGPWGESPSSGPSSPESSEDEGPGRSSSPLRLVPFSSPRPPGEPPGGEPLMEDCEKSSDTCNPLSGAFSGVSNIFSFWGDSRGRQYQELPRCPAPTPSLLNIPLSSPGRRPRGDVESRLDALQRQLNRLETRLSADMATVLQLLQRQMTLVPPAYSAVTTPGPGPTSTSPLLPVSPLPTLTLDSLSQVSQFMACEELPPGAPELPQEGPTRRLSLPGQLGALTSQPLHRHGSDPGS
KCNQ1 act – potentiates or activates the human KCNQ1 potassium channel | P51787 | CHO-K1 KCNQ1, thallium flux FluxOR fluorescence; stronger effect = higher value | B-score at 10 µM | 0.35% of 310,000 active;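 active means fluorescence ratio B-score, a plate-corrected score, at least three library SD, with initial intensity B-score within 5 SD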
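System: Stable KCNQ1 CHO-K1 line | Incubation: 90 min dye loading and 20 min compound exposure, both at room temperature | Measure: Ratio B score | Medium: Assay buffer for compound exposure, DMSO matched across wells | Compound dosing: Single-concentration screen | Probe or stimulus: K+/Tl+ depolarizing stimulus | Measured by: Kinetic FluxOR fluorescence, 10 s baseline plus 110 s post-stimulus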
KCC2 mod – modulates chloride dependent transport by human KCC2 | Q9H2X9 | KCC2 cells, thallium flux FluoZin-2 fluorescence | 2.2% of 190,000 active | B-score of Tl+ flux slope (higher = more flux/activation; lower = inhibition) at 10 µM | AID 1456;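 active means thallium flux slope and its plate-corrected score both differing from the plate sample mean at a set confidence after two filtering rounds, in either direction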;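 further: slope of fluorescence scaled to starting intensity during 10 to 20 s after thallium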
KCNK3 inh conf – human KCNK3 channel inhibition, confirmation assay | shares compounds with KCNK3 inh | CHO-KCNK3 thallium flux, FluxOR fluorescence; 0% buffer, 100% carvedilol maximal block | ratio percent of control, % at 10 µM | 99% of 2,400 active | AID 651638;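 active means ratio percent of control, averaged over triplicates, above buffer control mean plus 5 SD, cut at about 64% in these data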;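 further: ratio is the fluorescence rise from min to max over baseline after thallium stimulus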
KCNK3 noninduced – activity in cells without induced KCNK3 expression | shares compounds with KCNK3 inh | non-induced KCNK3 parental cells, FluxOR thallium flux; stronger effect = lower value | thallium flux ratio (lower = more inhibition) at 10 µM | 40% of 2,400 active | AID 651747;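 active means thallium flux ratio, averaged over three wells, more than 5 SD below the buffer control mean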;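 further: host cells are CHO cells without KCNK3 induction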
Of the large screens only hits and unclear results are named; the others gave an inactive call (follow-up assays come after a bar, where shown).

COc1ccc(Br)cc1C(=O)Nc1ccccc1N1CCCC1	KCNK3 inh -9.84 (no result: KCC2 mod) | KCNK3 inh conf 111.0 | KCNK3 noninduced 0.147
O=[N+]([O-])c1cccc(CSc2ncnc3ccccc23)c1	KCNK3 inh -9.56 | KCNK3 inh conf 84.0 | KCNK3 noninduced inactive
O=C1c2ccccc2C(O)N1Cc1ccco1 (stereo not drawn)	none
CCCC(=O)Nc1ccc(-c2csc(N/N=C\c3ccncc3)n2)cc1	KCNK3 inh -8.8 | KCNK3 inh conf 106.7 | KCNK3 noninduced 0.155
COCCn1c(/C=C/c2ccccc2)nc2ccccc21	KCNK3 inh -8.8 | KCNK3 inh conf 83.3 | KCNK3 noninduced inactive
CSc1ccc(CCNC(=O)CCc2nnc3ccc(N4CCC5(CC4)OCCO5)nn23)cc1	none (no result: KCC2 mod)
CCc1ccc(NC(=O)COC(=O)Cn2cnc3ccccc32)cc1	none (no result: KCNK9 block, KCNQ1 block, hERG rescue, KCNQ1 act, KCC2 mod)
COc1cccc(NC(=O)CN(C)C(=O)c2cc(-c3ccc(F)cc3)nc3ccccc23)c1	KCNK3 inh -9.3 (no result: KCC2 mod) | KCNK3 inh conf 133.0 | KCNK3 noninduced 0.11
C[C@@H]1COC(=O)[C@@H](Cc2ccc(F)cc2)C/C=C\C[C@@H](CC(=O)NCCO)C(=O)N1	none (no result: KCNK9 block, KCNQ1 block, hERG rescue, KCNQ1 act, KCC2 mod)
COC(=O)c1sc(NC(=S)NC(=O)c2ccc(F)cc2)nc1C	none (no result: KCNK3 inh)
CS(=O)(=O)NCCNc1ncc(C(F)(F)F)cc1Cl	none
CN(C(=O)c1cccc(NC(=O)Cc2ccc(NC(=O)C3CCCN(C(=O)c4ccccc4)C3)cc2)c1)C1CCCC1 (stereo not drawn)	none (no result: KCNK9 block, KCNQ1 block, hERG rescue, KCNQ1 act, KCC2 mod)
COc1ccc(NC(=O)c2ccc(-n3c(C)ccc3C)cc2)c(OC)c1	KCNK3 inh -8.8 | KCNK3 inh conf 124 | KCNK3 noninduced inactive
N#Cc1c(N)[nH]c2ccc(Sc3ccccc3)cc12	none (no result: KCNK9 block, KCNQ1 block, hERG rescue, KCNQ1 act, KCC2 mod)
O=C(CO/N=C/c1cccc([N+](=O)[O-])c1)Nc1ccc2ccccc2c1	KCNK3 inh -9.22 (no result: KCC2 mod) | KCNK3 inh conf 98.3 | KCNK3 noninduced inactive
c1ccc(-c2nc(N3CCCCCC3)nc(-n3ccnc3)n2)cc1	KCNK9 block -7, KCNK3 inh -10 | KCNK3 inh conf 122 | KCNK3 noninduced inactive
O=S(=O)(Nc1ccc(Br)cc1)c1cccc(NS(=O)(=O)c2cccs2)c1	none (no result: KCNK9 block, KCNQ1 block, hERG rescue, KCNQ1 act, KCC2 mod)
Cc1ccc(S(=O)(=O)Nc2ccccc2N=Cc2c(F)c(F)c(F)c(F)c2F)cc1	KCNK3 inh -12 (no result: KCNK9 block, KCNQ1 block, hERG rescue, KCNQ1 act, KCC2 mod) | KCNK3 inh conf 114 | KCNK3 noninduced 0.15
C=C1CC2(CC(c3ccccc3)OC(c3ccccc3)C2)OC1=O (stereo not drawn)	none (no result: KCNK9 block, KCNQ1 block, hERG rescue, KCNQ1 act, KCC2 mod)
O=C(c1ccccc1)c1ccc(N2CCN(C(=O)c3cccc(F)c3F)CC2)c(F)c1	none (no result: KCC2 mod)
COc1ccc(-c2csc3nc[nH]c(=O)c23)cc1OC	none (no result: KCC2 mod)
N#CCC(=O)N/N=C/c1c(-c2ccccc2)n(-c2ccccc2)c2ccccc12	KCNK3 inh -9.6 (no result: KCC2 mod) | KCNK3 inh conf 97 | KCNK3 noninduced inactive
CCN1CCSc2ccc(C(=O)NCc3ccccc3Br)cc21	KCNK3 inh -9.73 (no result: KCC2 mod) | KCNK3 inh conf 104.3 | KCNK3 noninduced 0.152
COc1ccc(/C=C2\SC(=S)NC2=O)cc1OS(=O)(=O)c1ccc(NC(C)=O)cc1	KCNQ1 block 13, KCNK3 inh -10 | KCNK3 inh conf 124 | KCNK3 noninduced inactive
CC12CCC(=O)C=C1CCC1C2CCC2(C)C(c3csc(N)n3)CCC12 (stereo not drawn)	KCNK3 inh -14.3 (no result: KCNK9 block, KCNQ1 block, hERG rescue, KCNQ1 act, KCC2 mod) | KCNK3 inh conf 133.3 | KCNK3 noninduced 0.121
O=C(CSc1nc2ccccc2c(=O)n1Cc1ccccc1)NCc1ccco1	none
CC(=O)c1cccc(S(=O)(=O)N2CCC(c3nc4ccccc4[nH]3)CC2)c1	none (no result: KCC2 mod)
Cc1ccccc1NC1c2ccccc2C(=O)N1Cc1ccco1 (stereo not drawn)	KCNK3 inh -10.2 | KCNK3 inh conf 118.7 | KCNK3 noninduced 0.149
CCc1sc(C(=O)Nc2cccnc2)cc1Br	none (no result: KCC2 mod)
CCOc1ccc(NC(=O)COC(=O)CCN2C(=O)C3CC=CCC3C2=O)cc1OCC (stereo not drawn)	none (no result: KCNK9 block, KCNQ1 block, hERG rescue, KCNQ1 act, KCC2 mod)
CC1=NN(C(=O)CSCc2ccccc2)C(O)(c2ccc(F)cc2)C1 (stereo not drawn)	KCNK9 block -6.9, KCNK3 inh -9.2 | KCNK3 inh conf 95 | KCNK3 noninduced inactive
CC(C)Oc1cccc(C(=O)C2CCCN(Cc3ccc4nonc4c3)C2)c1 (stereo not drawn)	KCNK3 inh -12 | KCNK3 inh conf 127 | KCNK3 noninduced 0.14
CC(C(=O)NCc1cccs1)N1CCN(S(=O)(=O)c2ccc3c(c2)OCCCO3)CC1 (stereo not drawn)	none (no result: KCNK9 block, KCNQ1 block, hERG rescue, KCNQ1 act, KCC2 mod)
CCCn1nc(C(=O)N2CCc3ccccc32)c2ccccc2c1=O	none (no result: KCNK9 block, KCNQ1 block, hERG rescue, KCNQ1 act, KCC2 mod)
Cc1ccc([N+](=O)[O-])c(OCCCN2CCC(Cc3ccccc3)CC2)c1	KCNQ1 block 7, KCNK3 inh -8.85 (no result: KCC2 mod) | KCNK3 inh conf 118.7 | KCNK3 noninduced 0.126
O=C(c1ccc(-c2ccccc2)cc1)N1CCN(c2ccccc2F)CC1	KCNK3 inh -9.2 (no result: KCC2 mod) | KCNK3 inh conf 108 | KCNK3 noninduced inactive
CSc1ccccc1C(=O)Nc1ccc(C)c(C)c1	KCNK3 inh -8.91 | KCNK3 inh conf 87.0 | KCNK3 noninduced inactive
CCOC(=O)C1CCCN(Cc2cc(=O)oc3cc(C)ccc23)C1 (stereo not drawn)	none
O=C(CCCNC(=O)c1ccc(Cl)cc1)Nc1ccc(F)c(S(=O)(=O)N2CCOCC2)c1	none (no result: KCNK9 block, KCNQ1 block, hERG rescue, KCNQ1 act, KCC2 mod)
Nc1nonc1-n1nnc(C(=O)N/N=C/c2cccs2)c1-c1ccc2c(c1)OCO2	none (no result: KCC2 mod)
CCOC(=O)c1ccccc1NC1c2ccccc2C(=O)N1C1CCN(C(=O)OCC)CC1 (stereo not drawn)	none
Cc1cc(C)c(NC(=O)CSCc2c(C)noc2C)c(Cl)c1	none (no result: KCNK9 block, KCNQ1 block, hERG rescue, KCNQ1 act, KCC2 mod)
CCn1c2ccccc2c2cc(NC(=O)c3cc(C)on3)ccc21	KCNK3 inh -10 | KCNK3 inh conf 123 | KCNK3 noninduced 0.16
CCc1ccc(OCC(=O)O/N=C(\N)c2ccncc2)c(Br)c1	none (no result: KCC2 mod)
O=[N+]([O-])c1ccc(NN=Cc2ccc3c(c2)OCO3)nc1	none (no result: KCNK9 block, KCNQ1 block, hERG rescue, KCNQ1 act, KCC2 mod)
COC(=O)c1c(S(=O)(=O)NCc2ccccc2)sc(C(=O)O)c1C	KCNK3 inh -11 (no result: KCC2 mod) | KCNK3 inh conf 121 | KCNK3 noninduced 0.16
COC(=O)CSc1nc(Cc2ccccc2)nc2ccccc12	KCNK3 inh -8.72 | KCNK3 inh conf 118.7 | KCNK3 noninduced inactive
CCN1CCSc2ccc(C(=O)NCc3cccc(Br)c3)cc21	KCNK9 block -7, KCNK3 inh -12 (no result: KCC2 mod) | KCNK3 inh conf 119 | KCNK3 noninduced inactive
Cc1ccc(N(C)S(=O)(=O)c2cc(-c3cnc(C4CC4)o3)ccc2C)cc1	KCNK3 inh -11 (no result: KCC2 mod) | KCNK3 inh conf 145 | KCNK3 noninduced inactive

Assay outcomes: PubChem, several laboratories
